{"source": "paper PMC6719797", "about": "(Bioorganic & medicinal chemistry letters, 2019)", "molecules": {"B1": {"name": "human UCK2 (Homo sapiens) (protein)", "chain": "MAGDSEQTLQNHQQPNGGEPFLIGVSGGTASGKSSVCAKIVQLLGQNEVDYRQKQVVILSQDSFYRVLTSEQKAKALKGQFNFDHPDAFDNELILKTLKEITEGKTVQIPVYDFVSHSRKEETVTVYPADVVLFEGILAFYSQEVRDLFQMKLFVDTDADTRLSRRVLRDISERGRDLEQILSQYITFVKPAFEEFCLPTKKYADVIIPRGADNLVAINLIVQHIQDILNGGPSKRQTNGCLNGYTPSRKRQASESSSRPH"}}, "key": {"K562 cells": {"tested_on": "K562 cells", "test": "5-EU uridine salvage assay", "assay_type": "cell-based", "conditions": "for %Inhibition at highest tested concentration (EU assay): K562 cells, 50 µM compound, 5-EU salvage", "in_short": "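K562 cells, untreated or pre-treated with the DHODH inhibitor GSK983, were given 5-ethynyl-uridine (5-EU) with test compound at a fixed concentration (50 µM). Salvaged 5-EU incorporated into cellular RNA was detected with a fluorescent click probe. Dipyridamole (20 µM) served as the uridine-salvage inhibitor control.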"}, "human UCK2 [1]": {"molecular_target": "T1, human UCK2 (Homo sapiens, UniProt Q9BZX2)", "T1 sequence (Q9BZX2 1-261)": "B1 chain", "test": "ADP-Glo kinase assay for UCK2 activity", "assay_type": "biochemical", "conditions": "for IC50 obtained from validation experiments: retested in the ADP-Glo assay, unit given"}, "A549 cells": {"tested_on": "A549 cells", "test": "5-EU uptake assay in A549 cells", "assay_type": "cell-based"}, "human UCK2 [2]": {"molecular_target": "T1, human UCK2", "assay_type": "biochemical", "conditions": "kinetic analysis", "in_short": "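C-terminally His6-tagged human UCK2 was purified by Ni-NTA and then ion-exchange chromatography. UCK2-generated ADP was coupled through pyruvate kinase and lactate dehydrogenase, and NADH consumption was followed continuously at 340 nm. To determine the mode of inhibition, uridine or ATP was titrated at several fixed inhibitor concentrations, and Ki values were derived for each substrate.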"}, "DNA polymerase kappa": {"molecular_target": "DNA polymerase kappa", "conditions": "read-out: IC50 DNA polymerase kappa; ref PubChem; cited from earlier work"}, "DNA polymerase eta": {"molecular_target": "DNA polymerase eta", "conditions": "read-out: IC50 DNA polymerase eta; ref PubChem; cited from earlier work"}, "DNA polymerase iota": {"molecular_target": "DNA polymerase iota", "conditions": "read-out: IC50 DNA polymerase iota; HTS hit; ref PubChem; cited from earlier work"}, "DNA polymerase beta": {"molecular_target": "DNA polymerase beta", "conditions": "read-out: IC50 DNA polymerase beta; HTS hit; ref PubChem; cited from earlier work"}, "CMPK1": {"molecular_target": "T2, CMPK1 (Homo sapiens, UniProt P30085)", "T2 sequence (P30085 1-196)": "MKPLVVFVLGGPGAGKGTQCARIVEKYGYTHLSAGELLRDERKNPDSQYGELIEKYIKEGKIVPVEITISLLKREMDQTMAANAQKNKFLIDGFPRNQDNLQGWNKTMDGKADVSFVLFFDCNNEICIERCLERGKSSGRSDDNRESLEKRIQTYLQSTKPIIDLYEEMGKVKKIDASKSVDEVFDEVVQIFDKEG", "test": "ADP-Glo screen for CMPK1", "assay_type": "biochemical", "conditions": "analogous ADP-Glo screen"}, "[3]": {"substrate": "O=c1ccn([C@@H]2O[C@H](CO)[C@@H](O)[C@H]2O)c(=O)[nH]1", "test": "ADP-Glo kinase assay for UCK2 activity", "assay_type": "biochemical, human", "conditions": "other: steady state conditions, named substrate varied"}}}
{"molecule": "Cc1ccc(-c2nc3c(c(SCC(=O)Nc4ccccc4)n2)Cc2cccc(C)c2O3)cc1", "note": "[20874830–1]", "values": [{"measurement": "%Inhibition at highest tested concentration (EU assay)", "setting": "K562 cells", "value": "No inhibition"}]}
{"molecule": "O=C(CSCn1[nH]nc2c(=O)nc(Cc3ccc(F)cc3)nc1-2)Nc1ccc(F)cc1", "note": "[135546734–2]", "values": [{"measurement": "IC50 obtained from validation experiments", "setting": "human UCK2 [1]", "value": "completely inactive"}]}
{"molecule": "COc1cccc(NC(=O)CSCn2[nH]nc3c(=O)nc(Cc4ccc(F)cc4)nc2-3)c1", "note": "[135546734–3]", "values": [{"measurement": "IC50 obtained from validation experiments", "setting": "human UCK2 [1]", "value": "completely inactive"}, {"measurement": "%Inhibition at highest tested concentration (EU assay)", "setting": "K562 cells", "value": "No inhibition"}]}
{"molecule": "Nc1ncnc2c1ncn2[C@@H]1O[C@H](COP(=O)(O)OP(=O)(O)OP(=O)(O)O)[C@@H](O)[C@H]1O", "note": "[ATP]", "values": [{"measurement": "Km", "setting": "human UCK2 [1]; read-out: KM (UCK2 substrate), steady state conditions, named substrate varied", "value": "61 ± 1", "unit": "µM"}]}
{"molecule": "OCCN(CCO)c1nc(N2CCCCC2)c2nc(N(CCO)CCO)nc(N3CCCCC3)c2n1", "note": "[Dipyridamole, dipyridamole]", "values": [{"measurement": "Inhibition of 5-EU uptake", "setting": "A549 cells", "value": "inhibits 5-EU uptake in a dose-dependent manner"}]}
{"molecule": "O=C(N[C@@H]1CCCc2c1[nH]c1ccc(Cl)cc21)c1ccccn1", "note": "[GSK983, reference compound]", "values": [{"measurement": "Effect on uridine salvage (5-EU assay)", "setting": "K562 cells; K562 cells treated with GSK983 vs untreated", "value": "significantly increased uridine salvage"}]}
{"molecule": "Cc1ccc(-c2nc3c(c(SCC(=O)Nc4cccc(C(=O)O)c4)n2)Cc2cccc(C)c2O3)cc1", "note": "[compound 20874830]", "values": [{"measurement": "Mode of inhibition with respect to uridine and ATP", "setting": "human UCK2 [2]", "value": "primarily non-competitive"}]}
{"molecule": "O=C(CSc1nc2n(-c3ccc(F)cc3)[nH]cc-2c(=O)n1)Nc1ccc(Br)cc1", "note": "[compound 135416439]", "values": [{"measurement": "IC50", "setting": "DNA polymerase kappa", "value": 16, "unit": "µM"}, {"measurement": "IC50", "setting": "DNA polymerase eta", "value": 56, "unit": "µM"}, {"measurement": "Mode of inhibition with respect to uridine and ATP", "setting": "human UCK2 [2]", "value": "non-competitive"}]}
{"molecule": "Cc1cc(C)cc(NC(=O)CSCn2[nH]nc3c(=O)nc(Cc4ccc(F)cc4)nc2-3)c1", "note": "[compound 135546734]", "values": [{"measurement": "IC50", "setting": "DNA polymerase iota", "value": 79, "unit": "µM"}, {"measurement": "IC50", "setting": "DNA polymerase beta", "value": 40, "unit": "µM"}, {"measurement": "Inhibition of CMPK1", "setting": "CMPK1", "value": "no inhibition"}, {"measurement": "IC50", "setting": "DNA polymerase eta", "value": 79, "unit": "µM"}, {"measurement": "Mode of inhibition with respect to uridine and ATP", "setting": "human UCK2 [2]", "value": "similarly non-competitive"}, {"measurement": "inhibition at 50 µM", "setting": "K562 cells; Homo sapiens, K562, read-out: %Inhibition at highest tested concentration (EU assay), K562 cells, 50 µM compound, 5-EU salvage", "value": "~40", "unit": "%"}]}
{"molecule": "B1", "values": [{"measurement": "Km", "setting": "[3]", "value": "62 ± 5", "unit": "µM"}]}
